ChEMBL document CHEMBL5390282, “Discovery of tert-Butyl Ester Based 6-Diazo-5-oxo-l-norleucine Prodrugs for Enhanced Metabolic Stability and Tumor Delivery” (J Med Chem, 2023)

How the values were obtained:
[1] = Prodrug conversion in plasma of C57BL/6 mouse model with CES-/- bearing mouse EL4 cells assessed as AUC of DON metabolite at 2.9 mg/kg, sc measured upto 6 hrs by LC-MS analysis; format: ADME, organism-based; set-up: time < 6 hrs, dose 2.9 mg/kg, route sc; details: in vivo
Summary of the method: (§1)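 CES1–/– C57BL/6 mice with flank EL4 tumours (about 400 mm3) dosed SC at 2.9 mg/kg (1 mg/kg DON equivalent) in ethanol:Tween 80:saline (5:10:85). Plasma, tumour and jejunum sampled 0–6 h after dosing. DON quantified by LC-MS/MS after dabsyl chloride derivatization, glutamate-d5 internal standard. Cmax, Tmax and AUC derived by noncompartmental analysis.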

[2] = Prodrug conversion in plasma of C57BL/6 mouse model with CES-/- bearing mouse EL4 cells assessed as AUC (0 to t) of DON metabolite at 2.9 mg/kg, sc measured upto 6 hrs by LC-MS analysis; format: ADME, organism-based; details: in vivo; summary of the method: as §1
[3] = Prodrug conversion in plasma of C57BL/6 mouse model with CES-/- bearing mouse EL4 cells assessed as half life of DON metabolite at 2.9 mg/kg, sc measured upto 6 hrs by LC-MS analysis; format: ADME, organism-based; details: in vivo; summary of the method: as §1
[4] = Stability in human plasma suspended with human P493B cells assessed as tumor cell to plasma partitioning at 20 uM incubated for 1 hr; format: ADME
Summary of the method: (§2)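 P493B cells resuspended in human plasma at 10 million cells/mL and preincubated 5 min at 37 °C. Prodrug spiked at 20 μM final and incubated 1 h at 37 °C, in triplicate. Cells pelleted at 1000g. Plasma and pellet each analysed by LC-MS for intact prodrug and DON, with calibration made in each matrix. Partitioning expressed as cell/plasma ratio.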

[5] = Prodrug conversion in plasma of C57BL/6 mouse model with CES-/- bearing mouse EL4 cells assessed as Tmax of DON metabolite at 2.9 mg/kg, sc measured upto 6 hrs by LC-MS analysis; format: ADME, organism-based; details: in vivo; summary of the method: as §1
[6] = Prodrug conversion in tumor of C57BL/6 mouse model with CES-/- bearing mouse EL4 cells assessed as AUC (0 to t) of DON metabolite at 2.9 mg/kg, sc measured upto 6 hrs by LC-MS analysis; format: ADME, organism-based, Neoplasm; details: in vivo; summary of the method: as §1
[7] = Stability in human P493B cells suspended in human plasma assessed as tumor cell to plasma partitioning ratio at 20 uM incubated for 1 hr; format: ADME, cell-based; summary of the method: as §2
[8] = Prodrug conversion in C57BL/6 mouse model with CES-/- bearing mouse EL4 cells assessed as ratio of DON metabolite AUC in tumor to jejunum at 2.9 mg/kg, sc measured upto 6 hrs by LC-MS analysis; format: ADME, organism-based; details: in vivo; summary of the method: as §1
[9] = Prodrug conversion in human P493B cells suspended in human plasma assessed as DON metabolite concentration at 20 uM incubated for 1 hr; format: ADME, cell-based; summary of the method: as §2
[10] = system: P493B; test: Antiproliferative activity against human P493B cells assessed as reduction in cell viability incubated for 72 hrs by Cell Titer 96 Aqueous assay; format: functional, cell-based
Summary of the method: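 P493B lymphoma cells seeded at 20 000 cells/well. Test agent added as half-log serial dilutions in 0.2% DMSO final, then 72 h growth. CellTiter 96 AQueous reagent added for 2 h and absorbance read at 490 nm. Viability scaled between untreated cells (100%) and cell-free medium (0%). EC50 obtained by nonlinear regression of log-transformed data.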

[11] = Prodrug conversion in jejunum of C57BL/6 mouse model with CES-/- bearing mouse EL4 cells assessed as AUC (0 to t) of DON metabolite at 2.9 mg/kg, sc measured upto 6 hrs by LC-MS analysis; format: ADME, organism-based; details: in vivo; summary of the method: as §1
[12] = Prodrug conversion in plasma of C57BL/6 mouse model with CES-/- bearing mouse EL4 cells assessed as Cmax of DON metabolite at 2.9 mg/kg, sc measured upto 6 hrs by LC-MS analysis; format: ADME, organism-based; set-up: time < 6 hrs, dose 2.9 mg/kg, route sc; details: in vivo; summary of the method: as §1
[13] = Prodrug conversion in C57BL/6 mouse model with CES-/- bearing mouse EL4 cells assessed as concentration of DON release in tumor administered subcutaneously at 1 mg/kg DON equivalent measured after 30 mins; format: ADME, organism-based; details: in vivo, sc, 0.5 h, read-out: Drug metabolism
Summary of the method: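 Male and female CES1–/– C57BL/6 mice, 6–8 weeks old, each carrying a flank EL4 tumour (1 × 10^6 cells SC in PBS, grown to about 400 mm3). Prodrug dissolved just before use in ethanol:Tween 80:saline (5:10:85) and given once SC at 1 mg/kg DON equivalent, n = 3. At 30 min, plasma and tumour collected. DON measured by LC-MS/MS after dabsyl chloride derivatization, glutamate-d5 internal standard, calibration 0.03–100 nmol/mL.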

[14] = Prodrug conversion in jejunum of C57BL/6 mouse model with CES-/- bearing mouse EL4 cells assessed as AUC of DON metabolite at 2.9 mg/kg, sc measured upto 6 hrs by LC-MS analysis; format: ADME, organism-based; set-up: dose 2.9 mg/kg, time < 6 hrs, route sc; details: in vivo; summary of the method: as §1
[15] = Prodrug conversion in tumor of C57BL/6 mouse model with CES-/- bearing mouse EL4 cells assessed as Tmax of DON metabolite at 2.9 mg/kg, sc measured upto 6 hrs by LC-MS analysis; format: ADME, organism-based, Neoplasm; details: in vivo; summary of the method: as §1
[16] = Prodrug conversion of C57BL/6 mouse model with CES-/- bearing mouse EL4 cells assessed as ratio of DON metabolite AUC (0 to t) in tumor to plasma at 2.9 mg/kg, sc measured upto 6 hrs by LC-MS analysis; format: ADME, organism-based; details: tumour; summary of the method: as §1
[17] = Prodrug conversion in jejunum of C57BL/6 mouse model with CES-/- bearing mouse EL4 cells assessed as half life of DON metabolite at 2.9 mg/kg, sc measured upto 6 hrs by LC-MS analysis; format: ADME, organism-based; details: in vivo; summary of the method: as §1
[18] = Prodrug conversion in tumor of C57BL/6 mouse model with CES-/- bearing mouse EL4 cells assessed as Cmax of DON metabolite at 2.9 mg/kg, sc measured upto 6 hrs by LC-MS analysis; format: ADME, organism-based, Neoplasm; set-up: dose 2.9 mg/kg, time < 6 hrs, route sc; details: in vivo; summary of the method: as §1
[19] = Chemical stability of compound at pH 7.4 at 10 uM incubated for 24 hrs by HRMS analysis; format: physicochemical; details: buffer, pH 7.4, 24 h
Summary of the method: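 Prodrug spiked at 10 μM into pH 7.4 buffer and held at 37 °C for 24 h. Loss of prodrug followed by HRMS.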

[20] = Prodrug conversion in jejunum of C57BL/6 mouse model with CES-/- bearing mouse EL4 cells assessed as Cmax of DON metabolite at 2.9 mg/kg, sc measured upto 6 hrs by LC-MS analysis; format: ADME, organism-based; set-up: dose 2.9 mg/kg, time < 6 hrs, route sc; details: in vivo; summary of the method: as §1
[21] = Prodrug conversion in tumor of C57BL/6 mouse model with CES-/- bearing mouse EL4 cells assessed as half life of DON metabolite at 2.9 mg/kg, sc measured upto 6 hrs by LC-MS analysis; format: ADME, organism-based, Neoplasm; details: in vivo; summary of the method: as §1
[22] = Prodrug conversion in tumor of C57BL/6 mouse model with CES-/- bearing mouse EL4 cells assessed as AUC of DON metabolite at 2.9 mg/kg, sc measured upto 6 hrs by LC-MS analysis; format: ADME, organism-based, Neoplasm; set-up: time < 6 hrs, dose 2.9 mg/kg, route sc; details: in vivo; summary of the method: as §1
[23] = Prodrug conversion in jejunum of C57BL/6 mouse model with CES-/- bearing mouse EL4 cells assessed as Tmax of DON metabolite at 2.9 mg/kg, sc measured upto 6 hrs by LC-MS analysis; format: ADME, organism-based; details: in vivo; summary of the method: as §1
[24] = Prodrug conversion of C57BL/6 mouse model with CES-/- bearing mouse EL4 cells assessed as ratio of DON metabolite AUC (0 to t) in tumor to jejunum at 2.9 mg/kg, sc measured upto 6 hrs by LC-MS analysis; format: ADME, organism-based; details: in vivo; summary of the method: as §1
[25] = Drug concentration in jejunum of C57BL/6 mouse model with CES-/- bearing mouse EL4 cells at 2.9 mg/kg, sc measured upto 6 hrs by LC-MS analysis; format: ADME, organism-based; summary of the method: as §1
[26] = Stability in human P493B cells suspended in human plasma assessed as DON metabolite release at 20 uM incubated for 1 hr; format: ADME, cell-based; summary of the method: as §2
[27] = Prodrug conversion in C57BL/6 mouse model with CES-/- bearing mouse EL4 cells assessed as ratio of DON metabolite AUC in tumor to plasma at 2.9 mg/kg, sc measured upto 6 hrs by LC-MS analysis; format: ADME, organism-based; details: tumour; summary of the method: as §1

## CN(C)CC(=O)N[C@@H](Cc1ccccc1)C(=O)N[C@@H](CCC(=O)C=[N+]=[N-])C(=O)OC(C)(C)C
[1]
  AUC: 3.97 µM·h
[2]
  AUCt: 3.8 nmol·h/g
[3]
  t1/2: 87 min
[4]
  Stability: Stable
[5]
  Tmax: 30 min
[6]
  AUCt: 13.7 nmol·h/g
[7]
  Ratio: 140
[8]
  Ratio AUC: 3.92
[9]
  Drug metabolism: 46.7 µM
[10]
  Activity: Dose-Dependent Effect
[11]
  AUCt: 3.13 nmol·h/g
[12]
  Cmax: 1.86 µM
[13]
  concentration: 5.49 µM
[14]
  AUC: 3.67 µM·h
[15]
  Tmax: 30 min
[16]
  Ratio AUC: 3.6
[17]
  t1/2: 59.4 min
[18]
  Cmax: 5.49 µM
[19]
  Stability: Stable
[20]
  Cmax: 1.54 µM
[21]
  t1/2: 83.4 min
[22]
  AUC: 14.4 µM·h
[23]
  Tmax: 60 min
[24]
  Ratio AUC: 4.4
[25]
  concentration at 6 h: < 0.01 µM
[26]
  Stability: Unstable
[27]
  Ratio AUC: 3.63

## CN(C)CC(=O)N[C@@H](Cc1ccc(C(F)(F)F)cc1)C(=O)N[C@@H](CCC(=O)C=[N+]=[N-])C(=O)OC(C)(C)C
[13]
  concentration: 4.16 µM

## CC(=O)N[C@@H](Cc1c[nH]c2ccccc12)C(=O)N[C@@H](CCC(=O)C=[N+]=[N-])C(=O)OC(C)C [SIRPIGLENASTAT]
[4]
  Stability: Stable
[7]
  Ratio: 180
[9]
  Drug metabolism: 9.1 µM
[10]
  Activity: Dose-Dependent Effect
[13]
  concentration: 1.21 µM
[19]
  Stability: Stable
[26]
  Stability: Unstable

## CN(C)CC(=O)N[C@@H](CCc1ccccc1)C(=O)N[C@@H](CCC(=O)C=[N+]=[N-])C(=O)OC(C)(C)C
[13]
  concentration: 4.52 µM
